Measured values taken from ChEMBL document CHEMBL2429849, “Substrate-based fragment identification for the development of selective, nonpeptidic inhibitors of striatal-enriched protein tyrosine phosphatase” (J Med Chem, 2013).
Calls of active or inactive are those of the source. The rule behind the calls is not given here.

Legend:
[1] = target: Receptor-type tyrosine-protein phosphatase F (Homo sapiens, UniProt P10586); assay: Inhibition of human LAR using pNPP as substrate after 5 mins by spectrophotometric plate reader analysis
Chain of Receptor-type tyrosine-protein phosphatase F (P10586 whole entry): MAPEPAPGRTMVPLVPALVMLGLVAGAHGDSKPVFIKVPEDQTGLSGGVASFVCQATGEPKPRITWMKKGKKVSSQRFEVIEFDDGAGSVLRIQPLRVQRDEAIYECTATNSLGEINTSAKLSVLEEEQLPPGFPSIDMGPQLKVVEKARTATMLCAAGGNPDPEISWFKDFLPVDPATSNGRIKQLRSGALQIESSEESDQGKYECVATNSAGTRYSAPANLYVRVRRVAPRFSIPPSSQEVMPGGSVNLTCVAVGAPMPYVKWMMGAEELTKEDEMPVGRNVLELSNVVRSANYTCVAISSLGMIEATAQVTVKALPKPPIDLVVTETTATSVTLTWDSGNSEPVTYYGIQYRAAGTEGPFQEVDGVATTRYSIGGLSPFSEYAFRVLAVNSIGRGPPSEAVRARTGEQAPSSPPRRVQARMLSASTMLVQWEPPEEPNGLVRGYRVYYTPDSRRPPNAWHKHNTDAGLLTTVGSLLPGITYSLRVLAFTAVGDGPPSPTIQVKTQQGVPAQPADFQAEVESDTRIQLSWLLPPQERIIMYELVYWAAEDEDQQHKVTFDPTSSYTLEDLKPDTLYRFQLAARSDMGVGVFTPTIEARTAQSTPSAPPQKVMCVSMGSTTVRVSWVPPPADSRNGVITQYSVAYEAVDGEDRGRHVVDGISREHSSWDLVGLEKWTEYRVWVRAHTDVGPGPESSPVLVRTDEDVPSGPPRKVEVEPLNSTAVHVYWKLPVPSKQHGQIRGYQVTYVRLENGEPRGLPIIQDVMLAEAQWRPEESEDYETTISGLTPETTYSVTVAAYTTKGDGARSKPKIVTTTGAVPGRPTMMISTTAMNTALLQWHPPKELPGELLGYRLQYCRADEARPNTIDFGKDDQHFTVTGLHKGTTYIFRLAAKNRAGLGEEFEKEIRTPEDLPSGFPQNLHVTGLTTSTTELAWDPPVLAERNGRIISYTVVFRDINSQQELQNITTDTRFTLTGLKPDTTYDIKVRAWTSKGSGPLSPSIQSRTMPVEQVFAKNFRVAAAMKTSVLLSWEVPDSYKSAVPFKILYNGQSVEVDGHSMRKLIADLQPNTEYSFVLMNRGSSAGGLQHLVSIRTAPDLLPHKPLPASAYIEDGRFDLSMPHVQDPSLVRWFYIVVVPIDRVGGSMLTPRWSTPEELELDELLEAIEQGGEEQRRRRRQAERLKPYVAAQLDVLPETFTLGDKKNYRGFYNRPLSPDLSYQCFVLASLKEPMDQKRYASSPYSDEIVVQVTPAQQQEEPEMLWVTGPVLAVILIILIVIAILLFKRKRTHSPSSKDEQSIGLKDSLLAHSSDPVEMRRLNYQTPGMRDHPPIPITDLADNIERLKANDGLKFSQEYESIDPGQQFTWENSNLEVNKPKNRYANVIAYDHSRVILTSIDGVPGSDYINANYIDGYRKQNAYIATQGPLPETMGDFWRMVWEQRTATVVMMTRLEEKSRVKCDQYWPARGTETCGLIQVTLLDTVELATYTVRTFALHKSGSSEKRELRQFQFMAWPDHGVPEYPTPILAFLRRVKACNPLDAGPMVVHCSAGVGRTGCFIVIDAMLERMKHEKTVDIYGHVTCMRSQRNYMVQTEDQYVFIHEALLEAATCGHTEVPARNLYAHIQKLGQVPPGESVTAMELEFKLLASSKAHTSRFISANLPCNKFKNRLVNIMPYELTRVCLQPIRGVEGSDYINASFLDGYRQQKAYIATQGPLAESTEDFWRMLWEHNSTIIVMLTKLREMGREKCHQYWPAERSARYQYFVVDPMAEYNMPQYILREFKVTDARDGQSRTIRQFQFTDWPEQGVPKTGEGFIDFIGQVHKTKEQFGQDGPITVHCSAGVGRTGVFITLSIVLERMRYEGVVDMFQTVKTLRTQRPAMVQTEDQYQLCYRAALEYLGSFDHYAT
In short: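 Enzyme preincubated 5 min at 27 °C with serially diluted inhibitor (from DMSO) in imidazole/NaCl buffer pH 7.0 with 0.01% Triton X-100 and 5 mM DTT. Started with pNPP (500 μM in assay) and read at 405 nm for 20 min. The pNPP KM was measured for each enzyme. Ki from nonlinear regression of substrate–velocity curves at several inhibitor levels; at least duplicate.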

[2] = target: T1, Tyrosine-protein phosphatase non-receptor type 2 (Homo sapiens, UniProt P17706); assay: Inhibition of human TC-PTP using pNPP as substrate after 5 mins by spectrophotometric plate reader analysis
T1 sequence (P17706 whole entry): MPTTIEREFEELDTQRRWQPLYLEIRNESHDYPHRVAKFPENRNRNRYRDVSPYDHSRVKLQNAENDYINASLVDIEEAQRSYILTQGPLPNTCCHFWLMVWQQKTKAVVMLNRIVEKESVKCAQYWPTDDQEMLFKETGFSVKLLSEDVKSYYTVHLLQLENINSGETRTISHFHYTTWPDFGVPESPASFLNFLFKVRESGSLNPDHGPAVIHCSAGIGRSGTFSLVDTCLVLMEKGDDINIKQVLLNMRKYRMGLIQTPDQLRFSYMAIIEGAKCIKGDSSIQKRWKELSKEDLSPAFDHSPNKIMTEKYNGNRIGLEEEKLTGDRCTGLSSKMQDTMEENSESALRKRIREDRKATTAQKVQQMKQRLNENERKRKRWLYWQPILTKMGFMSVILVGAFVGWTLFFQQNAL
In short: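 Selectivity assay using the STEP Ki protocol. Enzyme was preincubated 5 min at 27 °C with two- or three-fold inhibitor serial dilutions in DMSO, in imidazole/NaCl buffer at pH 7.0 with 0.01% Triton X-100 and 5 mM DTT. Reaction started with pNPP (500 μM in assay), read continuously at 405 nm for 20 min. Ki came from nonlinear regression of substrate-velocity curves, using this enzyme's pNPP KM; at least duplicate.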

[3] = target: T2, Tyrosine-protein phosphatase non-receptor type 5 (Rattus norvegicus) (UniProt P35234); assay: Inhibition of STEP in Sprague-Dawley rat embryo primary cortical neurons assessed as phosphorylation of GluN2B at 0.1 to 10 uM after 1 hr by Western blot analysis; conditions: Cerebral cortex neuron
T2 sequence (whole entry): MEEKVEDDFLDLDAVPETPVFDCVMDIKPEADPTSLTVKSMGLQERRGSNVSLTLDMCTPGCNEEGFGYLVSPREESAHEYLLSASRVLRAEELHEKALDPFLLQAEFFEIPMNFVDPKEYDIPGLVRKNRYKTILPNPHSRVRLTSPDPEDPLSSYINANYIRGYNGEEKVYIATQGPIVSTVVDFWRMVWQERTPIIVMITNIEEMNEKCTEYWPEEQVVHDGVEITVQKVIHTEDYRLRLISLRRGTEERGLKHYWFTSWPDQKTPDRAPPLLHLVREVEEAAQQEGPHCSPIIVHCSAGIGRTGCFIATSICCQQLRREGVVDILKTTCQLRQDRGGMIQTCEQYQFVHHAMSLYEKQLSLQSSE
In short: (§1)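 E18 rat cortical neurons were trypsin-dissociated and plated on poly-D-lysine in Neurobasal with 2% B27, then grown 18–21 days at 37 °C. Compound was added at final 0, 0.1, 1 or 10 μM (0.1% DMSO) for 1 h at 37 °C. Cells were lysed in RIPA with protease/phosphatase inhibitors and protein measured by BCA. Phospho and total proteins were blotted by SDS-PAGE, with antibodies overnight at 4 °C and chemiluminescent detection.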

Homo sapiens [4] = species on record: Homo sapiens; assay: Selectivity ratio of Ki for human LAR to Ki for human STEP
In short: (§2)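 STEP, CD45, LAR and TC-PTP used pNPP (500 μM) in imidazole/NaCl pH 7.0 with Triton X-100, read at 405 nm for 20 min. MKP5 used DiFMUP in Tris-HCl pH 8.0. The enzyme's own pNPP KM was used in analysis; ratio of the Ki values.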

[5] = target: T2, Tyrosine-protein phosphatase non-receptor type 5 (Rattus norvegicus); assay: Inhibition of STEP in Sprague-Dawley rat embryo primary cortical neurons assessed as phosphorylation of ERK1/2 at 0.1 to 10 uM after 1 hr by Western blot analysis; conditions: Cerebral cortex neuron; in short: as §1
Homo sapiens [6] = species on record: Homo sapiens; assay: Selectivity ratio of Ki for human TC-PTP to Ki for human STEP; in short: as §2
[7] = target: T3, Dual specificity protein phosphatase 10 (Homo sapiens, UniProt Q9Y6W6); assay: Inhibition of human MKP5 using DiFMUP as substrate after 5 mins by spectrophotometric plate reader analysis
T3 sequence (Q9Y6W6 whole entry): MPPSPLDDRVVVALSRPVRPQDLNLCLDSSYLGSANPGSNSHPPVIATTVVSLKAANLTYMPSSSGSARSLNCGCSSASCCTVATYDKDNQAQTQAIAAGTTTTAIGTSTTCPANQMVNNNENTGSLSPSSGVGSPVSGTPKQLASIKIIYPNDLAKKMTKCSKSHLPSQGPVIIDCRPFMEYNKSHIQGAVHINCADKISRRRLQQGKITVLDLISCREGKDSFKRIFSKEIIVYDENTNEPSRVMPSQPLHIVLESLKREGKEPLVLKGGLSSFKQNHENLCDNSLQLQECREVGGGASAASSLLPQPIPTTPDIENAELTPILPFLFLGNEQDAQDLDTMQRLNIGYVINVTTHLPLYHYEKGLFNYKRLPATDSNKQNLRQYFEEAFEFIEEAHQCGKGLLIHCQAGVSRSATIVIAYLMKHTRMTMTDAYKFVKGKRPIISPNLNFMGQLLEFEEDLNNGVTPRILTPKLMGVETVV
In short: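 The […] substrate was DiFMUP. Buffer was Tris-HCl pH 8.0 with Triton X-100 and 5 mM DTT. Inhibitor was preincubated with enzyme for 5 min at 27 °C before adding substrate. Ki from nonlinear regression of initial-rate substrate–velocity data at several inhibitor concentrations; at least duplicate.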

Homo sapiens [8] = species on record: Homo sapiens; assay: Selectivity ratio of Ki for human CD45 to Ki for human STEP; in short: as §2
[9] = target: T2, Tyrosine-protein phosphatase non-receptor type 5 (Rattus norvegicus); assay: Inhibition of STEP in Sprague-Dawley rat embryo primary cortical neurons assessed as phosphorylation of Pyk2 at 0.1 to 10 uM after 1 hr by Western blot analysis; conditions: Cerebral cortex neuron; in short: as §1

O=P(O)(O)[C@H](O)c1ccc(-c2cccc([C@H](O)c3ccc(Cl)c(Cl)c3)c2)cc1
Ki [1]: 390 µM | Ki [2]: 170 µM | inhibition [3]: Active | Ratio Ki (Homo sapiens [4]): 50 | inhibition [5]: Active | Ratio Ki (Homo sapiens [6]): 22 | Ki [7]: > 500 µM | Ratio Ki (Homo sapiens [8]): 35 | inhibition [9]: Active

O=P(O)(O)[C@H](O)c1ccc(-c2cccc([C@@H](O)c3ccc(Cl)c(Cl)c3)c2)cc1
Ki [1]: 360 µM | Ki [2]: 164 µM | inhibition [3]: Active | Ratio Ki (Homo sapiens [4]): 40 | inhibition [5]: Active | Ratio Ki (Homo sapiens [6]): 18 | Ki [7]: 340 µM | Ratio Ki (Homo sapiens [8]): 38 | inhibition [9]: Active
